SMILES strings stand for the structures.

For test [1], the target named is T1, Bile acid receptor (Homo sapiens) (UniProt Q96RI1).
T1 sequence (whole entry): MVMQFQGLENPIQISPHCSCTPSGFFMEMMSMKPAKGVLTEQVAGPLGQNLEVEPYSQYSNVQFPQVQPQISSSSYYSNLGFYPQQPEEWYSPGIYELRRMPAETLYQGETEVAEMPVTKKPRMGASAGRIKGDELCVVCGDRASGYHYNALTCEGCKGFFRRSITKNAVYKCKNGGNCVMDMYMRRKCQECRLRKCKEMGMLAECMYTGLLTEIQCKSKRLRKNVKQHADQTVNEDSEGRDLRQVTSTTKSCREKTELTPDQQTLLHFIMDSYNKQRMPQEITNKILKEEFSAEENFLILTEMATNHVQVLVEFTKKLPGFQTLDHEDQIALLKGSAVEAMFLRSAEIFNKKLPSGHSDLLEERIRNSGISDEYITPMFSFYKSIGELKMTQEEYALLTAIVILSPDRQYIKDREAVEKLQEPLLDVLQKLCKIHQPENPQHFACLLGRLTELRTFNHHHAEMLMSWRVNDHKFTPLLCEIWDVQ
The test is described as follows: Agonist activity at FXR in human HepG2 cells assessed as induction of SHP mrNA expression at 0.1 uM by quantitative PCR method. It counts as cell-based. In outline: (§1)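 HepG2 cells were seeded at 2 × 10⁶ per well. After 24 h they were switched to MEM with 1% charcoal-stripped FCS, and 24 h later dosed with compound (0.1, 0.3, 1, 3, 10 μM; 0.1% DMSO final) for 24 h. Total RNA was reverse transcribed and analysed by qPCR, GAPDH-normalized, ΔΔCt method. Samples were run in duplicate in ≥4 independent experiments.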

Test [2] concerns the target T1, Bile acid receptor (Homo sapiens). The test is described as follows: Agonist activity at FXR in human HepG2 cells assessed as induction of BSEP mrNA expression at 3 uM by quantitative PCR method. The class given is cell-based. In outline: as §1
The target is the same in test [3]. The test is described as follows: Agonist activity at FXR in human HepG2 cells assessed as induction of IBABP mrNA expression at 1 uM by quantitative PCR method. The class given is cell-based.
The target is the same in test [4]. The test is described as follows: Agonist activity at FXR in human HepG2 cells assessed as induction of IBABP mrNA expression at 10 uM by quantitative PCR method. The class given is cell-based.
A further test is filed under the species Homo sapiens. The test is described as follows: Selectivity index, ratio of EC50 for human TGR5 to EC50 for human FXR.
The target of test [5] is T1, Bile acid receptor (Homo sapiens). The test is described as follows: Agonist activity at FXR in human HepG2 cells assessed as induction of OSTalpha mrNA expression at 0.3 uM by quantitative PCR method. It counts as cell-based. Summed up:
as §1

As to `COc1ccc(C(=O)Nc2cccc(C(=O)O)c2)c(NC(=O)c2ccc(C(C)(C)C)cc2)c1`, the Activity in test [1] is 239%; in test [2], 326%; in test [3], 161%; in test [4], 144%; in test [5], 198%. The Ratio EC50 in the test listed under Homo sapiens was above 1000.

Source of the values: ChEMBL document CHEMBL3351394 (J Med Chem, 2014).
